How the values were obtained:
[1] = molecular target: Tyrosine-protein kinase Srms (Homo sapiens) (UniProt Q9H3Y6); test: Inhibition of SRMS at 1 uM in presence of 10 uM ATP by Select Screen kinase assay relative to untreated control
Summary of the method: (§1)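 Commercial SelectScreen profiling panel of 220 purified kinases. Each kinase was tested at a single inhibitor concentration of 1 μM, and activity was expressed as percent inhibition.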

[2] = molecular target: Calcium/calmodulin-dependent protein kinase type II subunit alpha (Homo sapiens) (UniProt Q9UQM7); test: Inhibition of CAMK2A at 1 uM in presence of 10 uM ATP by Select Screen kinase assay relative to untreated control
Summary of the method: (§2)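 Single-point screen at 1 μM against a panel of 220 purified kinases, run by Invitrogen staff as a SelectScreen profiling service. Read-out is percent inhibition of kinase activity.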

[3] = molecular target: Macrophage colony-stimulating factor 1 receptor (Homo sapiens) (UniProt P07333); test: Inhibition of CSF1R at 1 uM in presence of 10 uM ATP by Select Screen kinase assay relative to untreated control; summary of the method: as §2
[4] = molecular target: T1, Serine/threonine-protein kinase DCLK2 (Homo sapiens) (UniProt Q8N568); test: Inhibition of DCAMKL2 at 1 uM in presence of 100 uM ATP by Select Screen kinase assay relative to untreated control; summary of the method: as §2
T1 sequence (whole entry): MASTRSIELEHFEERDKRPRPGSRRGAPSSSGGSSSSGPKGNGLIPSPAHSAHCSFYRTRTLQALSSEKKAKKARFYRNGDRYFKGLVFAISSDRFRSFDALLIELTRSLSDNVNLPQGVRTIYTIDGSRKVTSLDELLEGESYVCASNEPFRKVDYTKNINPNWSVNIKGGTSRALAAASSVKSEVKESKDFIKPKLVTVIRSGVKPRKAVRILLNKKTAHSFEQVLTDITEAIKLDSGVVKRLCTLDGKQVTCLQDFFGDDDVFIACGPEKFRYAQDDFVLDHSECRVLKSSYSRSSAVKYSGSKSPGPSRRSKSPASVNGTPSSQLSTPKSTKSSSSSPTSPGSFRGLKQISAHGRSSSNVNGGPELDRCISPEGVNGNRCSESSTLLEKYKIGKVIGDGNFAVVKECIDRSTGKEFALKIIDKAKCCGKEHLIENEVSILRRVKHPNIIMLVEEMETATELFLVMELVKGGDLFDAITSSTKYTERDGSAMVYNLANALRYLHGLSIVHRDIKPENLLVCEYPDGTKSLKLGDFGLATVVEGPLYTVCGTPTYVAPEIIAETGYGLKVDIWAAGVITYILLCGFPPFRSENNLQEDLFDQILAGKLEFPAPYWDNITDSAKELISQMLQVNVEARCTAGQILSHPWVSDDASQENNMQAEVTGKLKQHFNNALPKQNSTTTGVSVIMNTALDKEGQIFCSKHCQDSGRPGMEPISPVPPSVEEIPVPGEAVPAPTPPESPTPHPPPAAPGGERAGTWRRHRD

[5] = molecular target: Tyrosine-protein kinase Lyn (Homo sapiens) (UniProt P07948); test: Inhibition of LYN B at 1 uM in presence of 10 uM ATP by Select Screen kinase assay relative to untreated control
Summary of the method: (§3)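 Single-concentration profiling at 1 μM against a panel of 220 purified kinases, run as an outsourced SelectScreen kinase profiling service. Activity is expressed as percent inhibition.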

[6] = molecular target: Mitogen-activated protein kinase 1 (Homo sapiens) (UniProt P28482); test: Inhibition of MAPK1 at 1 uM in presence of 10 uM ATP by Select Screen kinase assay relative to untreated control; summary of the method: as §3
[7] = molecular target: T2, Serine/threonine-protein kinase Nek9 (Homo sapiens) (UniProt Q8TD19); test: Inhibition of NEK9 at 1 uM in presence of 10 uM ATP by Select Screen kinase assay relative to untreated control; summary of the method: as §1
T2 sequence (whole entry): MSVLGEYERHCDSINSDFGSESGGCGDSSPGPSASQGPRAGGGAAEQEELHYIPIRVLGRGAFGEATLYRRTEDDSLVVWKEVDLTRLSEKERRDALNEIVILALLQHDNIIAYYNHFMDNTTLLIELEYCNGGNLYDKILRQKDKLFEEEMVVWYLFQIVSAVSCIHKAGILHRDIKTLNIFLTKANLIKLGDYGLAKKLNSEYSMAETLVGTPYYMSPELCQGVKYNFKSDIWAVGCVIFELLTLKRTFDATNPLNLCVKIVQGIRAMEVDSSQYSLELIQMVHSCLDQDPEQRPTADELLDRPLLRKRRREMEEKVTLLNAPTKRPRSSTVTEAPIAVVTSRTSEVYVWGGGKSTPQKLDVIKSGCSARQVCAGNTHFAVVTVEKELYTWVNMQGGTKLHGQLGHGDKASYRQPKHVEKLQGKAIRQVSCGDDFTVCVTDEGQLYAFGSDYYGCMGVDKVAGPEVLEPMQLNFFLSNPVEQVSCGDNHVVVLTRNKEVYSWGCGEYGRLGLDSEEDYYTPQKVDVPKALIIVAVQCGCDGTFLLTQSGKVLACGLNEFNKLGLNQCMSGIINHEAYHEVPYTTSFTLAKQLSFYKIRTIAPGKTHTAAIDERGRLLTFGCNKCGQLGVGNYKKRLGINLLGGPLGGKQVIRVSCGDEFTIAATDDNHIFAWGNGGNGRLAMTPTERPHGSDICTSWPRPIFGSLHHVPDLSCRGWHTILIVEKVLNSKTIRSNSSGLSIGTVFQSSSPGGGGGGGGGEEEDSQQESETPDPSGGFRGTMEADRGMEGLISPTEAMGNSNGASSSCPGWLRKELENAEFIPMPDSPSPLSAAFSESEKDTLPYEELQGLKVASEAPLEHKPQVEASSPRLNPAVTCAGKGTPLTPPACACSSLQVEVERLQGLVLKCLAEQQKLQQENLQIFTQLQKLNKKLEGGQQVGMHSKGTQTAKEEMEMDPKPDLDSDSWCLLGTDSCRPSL

Chain of Tyrosine-protein kinase Srms (Homo sapiens) (Q9H3Y6 whole entry): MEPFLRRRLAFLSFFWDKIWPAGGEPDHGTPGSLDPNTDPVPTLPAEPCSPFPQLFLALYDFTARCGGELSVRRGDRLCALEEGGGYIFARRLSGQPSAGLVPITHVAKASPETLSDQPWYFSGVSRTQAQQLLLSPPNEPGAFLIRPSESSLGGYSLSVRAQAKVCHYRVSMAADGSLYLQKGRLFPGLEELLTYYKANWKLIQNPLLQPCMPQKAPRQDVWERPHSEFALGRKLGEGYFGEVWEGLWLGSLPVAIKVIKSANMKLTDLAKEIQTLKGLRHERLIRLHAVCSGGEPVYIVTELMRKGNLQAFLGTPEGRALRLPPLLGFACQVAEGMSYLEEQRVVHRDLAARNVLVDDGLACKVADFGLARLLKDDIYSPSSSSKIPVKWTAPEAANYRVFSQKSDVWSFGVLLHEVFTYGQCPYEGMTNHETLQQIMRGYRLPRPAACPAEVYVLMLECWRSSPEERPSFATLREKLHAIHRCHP
Chain of Macrophage colony-stimulating factor 1 receptor (Homo sapiens) (P07333 whole entry): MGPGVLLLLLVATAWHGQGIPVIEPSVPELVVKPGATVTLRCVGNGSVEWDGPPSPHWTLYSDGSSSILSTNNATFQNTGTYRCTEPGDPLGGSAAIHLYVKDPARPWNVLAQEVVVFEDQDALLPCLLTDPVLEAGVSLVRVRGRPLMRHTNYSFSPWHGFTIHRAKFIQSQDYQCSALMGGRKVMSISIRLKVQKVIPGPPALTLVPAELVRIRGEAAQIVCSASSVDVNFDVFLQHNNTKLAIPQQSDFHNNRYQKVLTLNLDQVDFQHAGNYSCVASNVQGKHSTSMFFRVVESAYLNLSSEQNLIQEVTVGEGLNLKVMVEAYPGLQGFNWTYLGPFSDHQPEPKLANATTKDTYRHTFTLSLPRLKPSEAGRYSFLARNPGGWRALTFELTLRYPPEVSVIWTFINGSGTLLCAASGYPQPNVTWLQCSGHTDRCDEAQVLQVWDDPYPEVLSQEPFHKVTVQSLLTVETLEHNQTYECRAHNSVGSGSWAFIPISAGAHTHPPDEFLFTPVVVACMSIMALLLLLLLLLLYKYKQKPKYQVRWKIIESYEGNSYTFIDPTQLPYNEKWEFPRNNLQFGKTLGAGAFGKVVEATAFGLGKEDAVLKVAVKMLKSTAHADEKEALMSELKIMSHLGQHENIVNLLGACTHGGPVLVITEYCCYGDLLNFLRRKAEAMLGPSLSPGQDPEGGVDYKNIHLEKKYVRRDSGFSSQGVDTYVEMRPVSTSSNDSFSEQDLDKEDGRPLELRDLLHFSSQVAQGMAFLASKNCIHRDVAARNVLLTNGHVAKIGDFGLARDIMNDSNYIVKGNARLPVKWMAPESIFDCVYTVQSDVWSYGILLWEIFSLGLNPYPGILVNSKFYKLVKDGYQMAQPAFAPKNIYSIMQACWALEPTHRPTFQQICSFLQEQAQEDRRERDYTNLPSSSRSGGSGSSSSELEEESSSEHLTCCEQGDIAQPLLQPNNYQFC
Chain of Calcium/calmodulin-dependent protein kinase type II subunit alpha (Homo sapiens) (Q9UQM7 whole entry): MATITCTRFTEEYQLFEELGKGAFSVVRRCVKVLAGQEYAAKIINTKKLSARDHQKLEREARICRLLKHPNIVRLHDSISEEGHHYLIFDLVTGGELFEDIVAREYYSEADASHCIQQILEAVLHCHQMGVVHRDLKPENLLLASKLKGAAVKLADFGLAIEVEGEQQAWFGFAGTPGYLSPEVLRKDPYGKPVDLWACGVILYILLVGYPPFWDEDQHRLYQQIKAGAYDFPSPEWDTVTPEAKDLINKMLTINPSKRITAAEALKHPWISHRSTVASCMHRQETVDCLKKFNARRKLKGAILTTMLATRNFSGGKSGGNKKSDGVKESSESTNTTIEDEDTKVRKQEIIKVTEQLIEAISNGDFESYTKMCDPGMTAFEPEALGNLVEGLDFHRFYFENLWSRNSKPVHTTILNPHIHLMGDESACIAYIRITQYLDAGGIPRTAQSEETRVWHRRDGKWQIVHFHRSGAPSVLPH
Chain of Mitogen-activated protein kinase 1 (Homo sapiens) (P28482 whole entry): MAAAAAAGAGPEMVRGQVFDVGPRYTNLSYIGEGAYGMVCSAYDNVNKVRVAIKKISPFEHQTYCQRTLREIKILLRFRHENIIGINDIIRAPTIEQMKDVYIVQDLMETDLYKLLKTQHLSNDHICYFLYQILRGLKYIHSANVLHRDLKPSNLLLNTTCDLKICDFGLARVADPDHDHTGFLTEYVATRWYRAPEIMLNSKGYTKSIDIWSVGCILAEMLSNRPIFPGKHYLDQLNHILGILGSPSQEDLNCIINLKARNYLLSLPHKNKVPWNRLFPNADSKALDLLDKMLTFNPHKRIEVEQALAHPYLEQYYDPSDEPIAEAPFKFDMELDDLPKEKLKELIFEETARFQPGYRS
Chain of Tyrosine-protein kinase Lyn (Homo sapiens) (P07948 2-512 limits assumed): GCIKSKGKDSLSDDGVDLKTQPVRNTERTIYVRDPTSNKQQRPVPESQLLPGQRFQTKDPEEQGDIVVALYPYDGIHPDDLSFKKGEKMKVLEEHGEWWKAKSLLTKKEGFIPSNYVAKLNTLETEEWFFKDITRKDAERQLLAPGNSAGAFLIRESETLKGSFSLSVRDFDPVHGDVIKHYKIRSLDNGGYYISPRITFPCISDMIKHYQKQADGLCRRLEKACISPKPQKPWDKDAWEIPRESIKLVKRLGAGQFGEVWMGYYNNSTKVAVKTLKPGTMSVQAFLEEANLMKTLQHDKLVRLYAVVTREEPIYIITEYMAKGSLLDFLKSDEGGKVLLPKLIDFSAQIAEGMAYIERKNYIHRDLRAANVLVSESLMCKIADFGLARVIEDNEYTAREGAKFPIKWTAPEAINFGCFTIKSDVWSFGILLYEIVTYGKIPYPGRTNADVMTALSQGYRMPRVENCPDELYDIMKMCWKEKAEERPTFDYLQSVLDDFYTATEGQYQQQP

inhibition [1]	inhibition [2]	inhibition [3]	inhibition [4]	inhibition [5]	inhibition [6]	SMILES	inhibition [7]
10%	79%	44%	10%	21%	52%	O=C(NCCCNc1nc(Nc2cccc(NC(=O)N3CCCC3)c2)ncc1I)c1cccs1	88%
7%	16%	26%	6%	10%	11%	COc1ccccc1N1CCN(c2ncnc3[nH]nc(Br)c23)CC1	12%

SMILES	inhibition [1]	inhibition [2]	inhibition [3]	inhibition [4]	inhibition [5]	inhibition [6]	inhibition [7]
Cc1n[nH]c2ccc(-c3cncc(OC[C@@H](N)Cc4c[nH]c5ccccc45)c3)cc12	-1%	80%	5%	11%	7%	61%	15%

From ChEMBL document CHEMBL1250448, “Inhibitor hijacking of Akt activation” (Nat Chem Biol, 2009)
